Measurements: publication PMC11908206 (bioRxiv, 2025)

How the values were obtained:
[1] = test system: ApcQ1405X small intestinal organoids; test: Organoid viability; assay type: cell-based, mouse; conditions: 250nM
Outline: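 Mouse ApcQ1405X small-intestinal organoids plated at high density in Matrigel, two wells per condition, in EN medium (EGF 40 ng/ml, LDN 50 nM) containing DMSO or 250 nM compound. Medium changed every 2 days. Every 4 days, alamarBlue added to one well and fluorescence read; the other well passaged 1:2 into the same condition. Run for 20 days; n = 3, mean with SEM.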

[2] = test system: OVCAR4 cells; test: Colony forming assay, OVCAR4; assay type: cell-based, human
[3] = test system: ApcQ1405X small intestinal organoids; test: Organoid viability; assay type: cell-based, mouse; conditions: all Tnks1 genotypes, 6 days
[4] = test system: Apc^Q1405X small intestinal organoids; test: RNA-seq and GSEA of ApcQ1405X small intestinal organoids; assay type: cell-based, mouse; conditions: 250nM G007-LK or 500nM TDI-012804, 3 days; for transcriptional response (RNA-seq), Tnks1 KO: ApcQ1405X/Tnks1 KO organoids; for transcriptional response (RNA-seq), Tnks1 WT: ApcQ1405X/Tnks1 WT organoids
Outline: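 Organoids plated at one six-well per condition in EN medium (basal Advanced DMEM/F12 with EGF 40 ng/ml and LDN 50 nM). Medium contained DMSO or test compound at 250 nM or 500 nM, then harvested for RNA isolation and sequencing.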

[5] = test system: ApcQ1405X/KrasG13D/p53Q97X small intestinal organoids; test: Organoid viability; assay type: cell-based, mouse; conditions: six days
[6] = test system: AXIN1 in SW403 cells; test: Western blot of AXIN1 in SW403 cells; assay type: cell-based, human; conditions: SW403 (8p heterozygous), 250nM, 24h
Outline: (§1)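 Cells grown in RPMI-1640 with 10% FBS; 700,000 per well seeded and allowed to adhere 24h. Exposed to 250 nM compound for 24h, then lysed in RIPA buffer on ice for 20 min and cleared at 15,000 rpm for 10 min. 20 µg protein per lane probed for AXIN1; band intensity quantified.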

[7] = test system: TNKS2^WT, TNKS2^L1136Y and TNKS1 SAM-PARP domains; test: In vitro PARylation assay with purified SAM-PARP domains; assay type: biochemical
[8] = biological target: T1, PARP3 (Homo sapiens, UniProt Q9Y6F1); test: PARP3 inhibition; assay type: biochemical; conditions: Fig. S9
T1 sequence (Q9Y6F1 1-533): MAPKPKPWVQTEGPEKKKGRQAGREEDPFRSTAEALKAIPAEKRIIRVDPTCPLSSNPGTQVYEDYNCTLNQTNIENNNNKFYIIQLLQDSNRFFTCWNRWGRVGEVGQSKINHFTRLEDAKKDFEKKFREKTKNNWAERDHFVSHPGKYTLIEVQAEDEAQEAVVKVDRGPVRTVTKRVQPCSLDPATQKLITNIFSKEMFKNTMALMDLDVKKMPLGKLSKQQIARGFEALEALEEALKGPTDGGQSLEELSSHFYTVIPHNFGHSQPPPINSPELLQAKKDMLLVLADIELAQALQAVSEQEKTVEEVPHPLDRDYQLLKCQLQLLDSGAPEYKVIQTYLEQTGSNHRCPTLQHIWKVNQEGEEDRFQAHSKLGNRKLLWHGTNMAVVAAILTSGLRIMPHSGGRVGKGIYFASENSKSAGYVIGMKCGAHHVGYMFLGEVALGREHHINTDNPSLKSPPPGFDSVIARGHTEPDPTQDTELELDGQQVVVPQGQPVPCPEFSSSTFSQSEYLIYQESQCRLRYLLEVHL

[9] = test system: H23 cells; test: Colony forming assay, H23; assay type: cell-based, human
[10] = test system: AXIN1 in H23 cells; test: Western blot of AXIN1 in H23 cells; assay type: cell-based, human; conditions: 8p diploid H23, 250nM, 24h
Outline: as §1

[11] = test system: TOPFlash reporter in DLD1 cells; test: TOPFlash WNT transcriptional reporter in TNKS1 isogenic DLD1 cells; assay type: cell-based; conditions: Homo sapiens, DLD-1, read-out: TOP-Flash reporter EC50
[12] = biological target: PARP1 (Homo sapiens, UniProt P09874); test: PARP1 inhibition; assay type: biochemical; conditions: Fig. S9
[13] = biological target: PARP2 (Homo sapiens, UniProt Q9UGN5); test: PARP2 inhibition; assay type: biochemical; conditions: Fig. S9
[14] = test system: AXIN1 in DLD1 cells; test: Western blot of endogenous AXIN1 in TNKS1 isogenic DLD1 cells; assay type: cell-based; conditions: 500nM or 250nM, 24h
Outline: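 DLD1 TNKS1-edited clones made by Cas9 and TNKS1 sgRNA transduction with drug selection, then single-cell cloning by limiting dilution. For blotting, 700,000 cells/well were allowed to adhere 24h and treated with compound for 24h. Lysis in RIPA buffer on ice for 20 min; 20 µg protein per sample blotted for AXIN1; band intensity quantified.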

[15] = test system: ApcQ1405X/KrasG12D/p53Q97X small intestinal organoids; test: Organoid viability; assay type: cell-based, mouse; conditions: six days
[16] = test system: AXIN1 in TNKS1^KO DLD1 cells; assay type: cell-based; conditions: 24h

PARP2, sequence (Q9UGN5 whole entry, species assumed): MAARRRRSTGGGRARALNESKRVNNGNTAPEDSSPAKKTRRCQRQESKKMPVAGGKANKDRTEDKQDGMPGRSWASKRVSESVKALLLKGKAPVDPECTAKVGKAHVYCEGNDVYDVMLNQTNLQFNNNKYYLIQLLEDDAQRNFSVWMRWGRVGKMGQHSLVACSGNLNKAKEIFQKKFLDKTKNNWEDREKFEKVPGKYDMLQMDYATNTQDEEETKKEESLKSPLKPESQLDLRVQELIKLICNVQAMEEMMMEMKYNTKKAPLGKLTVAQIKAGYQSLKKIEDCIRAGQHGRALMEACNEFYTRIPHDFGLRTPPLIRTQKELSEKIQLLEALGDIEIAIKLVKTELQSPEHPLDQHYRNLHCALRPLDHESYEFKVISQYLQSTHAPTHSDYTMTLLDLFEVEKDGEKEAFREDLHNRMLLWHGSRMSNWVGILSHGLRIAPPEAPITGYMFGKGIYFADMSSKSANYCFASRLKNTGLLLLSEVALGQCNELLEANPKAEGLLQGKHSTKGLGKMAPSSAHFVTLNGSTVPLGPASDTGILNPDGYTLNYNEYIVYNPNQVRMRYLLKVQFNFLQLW
PARP1, sequence (P09874 whole entry, species assumed): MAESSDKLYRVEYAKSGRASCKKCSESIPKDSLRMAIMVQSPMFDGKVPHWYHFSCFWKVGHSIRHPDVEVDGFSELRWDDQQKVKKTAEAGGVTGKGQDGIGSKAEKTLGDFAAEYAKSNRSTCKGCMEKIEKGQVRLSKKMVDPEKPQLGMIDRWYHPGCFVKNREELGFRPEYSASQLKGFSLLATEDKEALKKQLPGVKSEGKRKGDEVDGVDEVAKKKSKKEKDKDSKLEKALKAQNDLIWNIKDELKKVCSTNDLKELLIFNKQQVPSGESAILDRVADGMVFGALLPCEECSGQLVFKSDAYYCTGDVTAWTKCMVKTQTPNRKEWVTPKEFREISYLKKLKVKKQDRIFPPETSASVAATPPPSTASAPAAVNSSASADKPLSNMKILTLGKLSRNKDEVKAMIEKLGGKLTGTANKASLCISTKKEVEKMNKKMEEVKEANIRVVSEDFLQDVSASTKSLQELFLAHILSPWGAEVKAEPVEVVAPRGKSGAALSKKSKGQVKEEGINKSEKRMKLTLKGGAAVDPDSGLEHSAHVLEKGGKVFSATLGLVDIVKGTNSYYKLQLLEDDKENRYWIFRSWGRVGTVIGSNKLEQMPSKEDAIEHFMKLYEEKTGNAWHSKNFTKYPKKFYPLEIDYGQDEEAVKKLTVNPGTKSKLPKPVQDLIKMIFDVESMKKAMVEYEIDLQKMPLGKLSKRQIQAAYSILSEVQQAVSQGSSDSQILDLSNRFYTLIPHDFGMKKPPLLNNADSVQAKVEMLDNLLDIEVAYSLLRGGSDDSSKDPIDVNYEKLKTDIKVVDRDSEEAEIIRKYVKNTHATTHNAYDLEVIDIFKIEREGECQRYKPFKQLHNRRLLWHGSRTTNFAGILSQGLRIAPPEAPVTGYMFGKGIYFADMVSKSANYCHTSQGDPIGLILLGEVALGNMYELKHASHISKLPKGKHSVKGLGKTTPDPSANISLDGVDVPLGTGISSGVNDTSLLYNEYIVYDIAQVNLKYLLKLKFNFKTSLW

CS(=O)(=O)c1ccc(-c2nnc(/C=C/c3nnc(-c4ccc(C#N)cc4)o3)n2-c2ccccc2Cl)nc1 [G007-LK, reference compound]
organoid growth over 20 days ([1]; ApcQ1405X organoids): robust suppression of organoid growth
colony formation, OVCAR4 ([2]; OVCAR4, 250nM, with or without Palbociclib): sensitive
organoid proliferation (organoid area and AlamarBlue) [3]: robust suppression of proliferation across all Tnks1 genotypes
transcriptional response (RNA-seq), Tnks1 KO [4]: broad transcriptional changes
transcriptional response (RNA-seq), Tnks1 WT [4]: broad transcriptional changes

COc1cc(-c2ccccc2)ncc1C(=O)Nc1ccc2c(=O)[nH]c(-c3ccc(C(C)(C)O)cc3)nc2c1 [TDI-012804, COC1=C(C=NC(=C1)C1=CC=CC=C1)C(=O)NC1=CC=C2C(=O)NC(=NC2=C1)C1=CC=C(C=C1)C(C)(C)O]
toxicity to Tnks1 KO compared to Tnks1 WT AKP-G13D organoids [5]: selectively toxic
AXIN1 protein (western blot), SW403 [6]: induced AXIN1 stabilization to similar levels as the pan-TNKS inhibitor G007-LK
organoid proliferation over 20 days, Tnks1 HET ([1]; ApcQ1405X Tnks1 HET organoids): significant reduction in proliferation
organoid proliferation over 20 days, Tnks1 KO ([1]; ApcQ1405X Tnks1 KO organoids): significant reduction in proliferation
effect of L1136Y mutation on potency against TNKS2 [7]: significantly reduced the potency
inhibition of PARP3 [8]: no inhibition
colony formation, H23 ([9]; 8p diploid H23, 250nM): nor suppress colony formation
colony formation, H23 with suppression of TNKS1 ([9]; H23 shTNKS1, 250nM, further enhanced with Palbociclib): significant sensitization
colony formation, OVCAR4 TNKS1-depleted ([2]; OVCAR4 shTNKS1, 250nM): significantly reduced
AXIN1 protein (western blot), H23 [10]: did not induce AXIN1 stabilization
EC50 [11]: < 100 nM
inhibition of PARP1 [12]: no inhibition
transcriptional response (RNA-seq), Tnks1 KO [4]: near-identical overall transcriptional response to G007-LK treated cultures
transcriptional response (RNA-seq), Tnks1 WT [4]: no significant gene expression changes
inhibition of PARP2 [13]: no inhibition
endogenous AXIN1 protein (western blot), TNKS1 HET ([14]; DLD1 TNKS1 HET): marked stabilization
endogenous AXIN1 protein (western blot), TNKS1 KO ([14]; DLD1 TNKS1 KO): marked stabilization
endogenous AXIN1 protein (western blot), TNKS1 diploid ([14]; DLD1 TNKS1 diploid controls): minimal increase
toxicity to Tnks1 KO compared to Tnks1 WT AKP-G12D organoids [15]: selectively toxic
AXIN1 protein (western blot), TNKS1 KO ([16]; TNKS1 KO DLD1, 250nM): increased AXIN1 protein
AXIN1 protein (western blot), TNKS1 KO/TNKS2 WT ([16]; TNKS1 KO DLD1 expressing TNKS2 WT cDNA, 250nM): increased AXIN1 protein
